Screens (PubChem)
SENP1 inh – human SENP1 catalytic domain inhibitors, primary screen, biochemical, FRET, uHTS; Sentrin-specific protease 1 (Homo sapiens), Q9P0U3; recombinant SENP1 catalytic domain, CyPet-SUMO1-YPet FRET cleavage; inhibition, % at 10 µM; 360,000 compounds, 0.21% hits; AID 624204, 2012;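 active means inhibition at least 30% at 10 µM, raw YFP signal under a set limit, fluorescence ratio 0.5 to 1.5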;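 further: 0% = enzyme with DMSO and 100% = no enzyme wells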
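material = recombinant human SENP1 catalytic domain, His6-tagged | quantity = 20 pM enzyme | reagent = 25 nM SUMO1 FRET substrate | compound dosing = 10 µM single point, 0.5% DMSO | timing = 50 min enzyme reaction, room temperature, light-protected | detection = FRET, CFP and YFP emission | control set = no-enzyme low, enzyme-DMSO high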
Platelet DG rel – inhibitors of platelet dense granule secretion, primary screen, cell-based, MLPCN, human platelets; human platelet-rich plasma, SFLLRN dense granule ATP release, luminescence; inhibition, %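 (compounds screened at 7.5 µM in platelet-rich plasma)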; 300,000 compounds, 0.22% hits;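 active means mean replicate score, as percent of positive control, at or above 50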
SENP8 block-1 – SENP8 protease inhibitors, primary screen, biochemical, luminescence; Sentrin-specific protease 8 (Homo sapiens), Q96LD8; purified SENP8, Z-RLRGG-aminoluciferin cleavage; inhibition, % at 10 µM; 330,000 compounds, 1.2% hits; in the data active means inhibition above about 50%
Target sequence (Q96LD8 whole entry, looked up): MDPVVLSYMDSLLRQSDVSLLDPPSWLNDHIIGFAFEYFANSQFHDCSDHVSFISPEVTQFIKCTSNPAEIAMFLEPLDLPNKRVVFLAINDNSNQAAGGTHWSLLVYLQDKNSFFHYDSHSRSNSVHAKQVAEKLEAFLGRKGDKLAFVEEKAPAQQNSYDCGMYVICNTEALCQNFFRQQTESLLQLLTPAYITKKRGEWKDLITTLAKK
SENP7 inh – SENP7 protease inhibitors, primary screen, biochemical, luminescence, uHTS | Sentrin-specific protease 7 (Homo sapiens), Q9BQF6 | recombinant SENP7, Z-RLRGG-aminoluciferin luminescence, 40 min | inhibition, % at 5 µM | 330,000 compounds, 1.5% hits | AID 434973, 2010;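 active means inhibition above about 50% at the single test dose, limit read from the data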;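 further: plate controls were DMSO with enzyme for no effect and no enzyme buffer wells for full effect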
Target sequence (Q9BQF6 706-1050 limits assumed): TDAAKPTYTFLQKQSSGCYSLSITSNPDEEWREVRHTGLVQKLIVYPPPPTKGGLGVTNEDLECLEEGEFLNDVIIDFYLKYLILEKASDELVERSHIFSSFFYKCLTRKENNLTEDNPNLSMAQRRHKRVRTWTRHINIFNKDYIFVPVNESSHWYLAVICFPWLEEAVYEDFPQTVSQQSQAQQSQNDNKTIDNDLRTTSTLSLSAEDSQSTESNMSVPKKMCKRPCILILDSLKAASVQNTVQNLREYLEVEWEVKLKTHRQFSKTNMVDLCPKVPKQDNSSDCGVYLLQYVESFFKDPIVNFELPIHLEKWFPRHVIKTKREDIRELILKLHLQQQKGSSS
SENP8 block-2 – human SENP8 protease inhibitors, primary screen, biochemical, fluorescence, Nedd8 protein substrate, uHTS; recombinant SENP8; inhibition, % at 20 µM; 360,000 compounds, 0.64% hits; AID 602440, 2012; in the data active means inhibition mostly above about 40%, no sharp cut-off; inactive means mostly below about 27%
SENP6 block – SENP6 protease inhibitors, primary screen, biochemical, luminescence, uHTS; AID 2599, 2010; 330,000 compounds, 1.8% hits; inhibition, % at 10 µM; Recombinant SENP6 catalytic domain, aminoluciferin luminescence;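 active means inhibition above about 50% at the single tested dose, limit read from the data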;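 further: plate controls were DMSO wells with enzyme for no effect and DMSO wells lacking enzyme for full effect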
SENP1 conf – human SENP1 catalytic domain inhibitors, confirmation, biochemical, FRET endpoint, single concentration; shares compounds with SENP1 inh; recombinant SENP1, CyPet-SUMO1-YPet FRET cleavage; inhibition, % at 10 µM; 520 compounds, 34% hits; AID 651678, 2012; in the data active means inhibition mostly above about 35%, no sharp cut-off; inactive means mostly below about 32%;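 further: 0% = enzyme with DMSO and 100% = no enzyme control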
SENP1 kinetic – human SENP1 catalytic domain inhibitors, confirmation, biochemical, kinetic FRET, single concentration; recombinant SENP1, CyPet-SUMO1-YPet FRET kinetic cleavage; 520 compounds, 26% hits; AID 651690, 2012; shares compounds with SENP1 inh; inhibition, % at 10 µM; in the data active means inhibition mostly above about 32%, no sharp cut-off; inactive means mostly below about 29%;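 further: 0% = DMSO with enzyme and 100% = no enzyme substrate only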
The depositor's hits bear a star; i = inactive; . = no result given. Most compounds without a hit are left out; they make up all but 2.6% or so of the library.

SMILES	SENP1 inh	Platelet DG rel	SENP8 block-1	SENP7 inh	SENP8 block-2	SENP6 block	SENP1 conf	SENP1 kinetic
CC(C)c1ccc(COc2ccc(C(=O)N3CCOCC3)cc2)cc1	1.9	1.8	1.6	7.1	3.9	2.6	.	.
COC(=O)C1CC(O)CN1C(=O)Nc1ccccc1 (stereo not given)	30.3*	-6.0	-1.0	-2.2	4.6	-9.2	10.6	4.8
CC(C)Cc1nnc(NC(=O)CCC(=O)Nc2ccccc2)s1	1.1	3.0	-3.5	0.5	16.2	8.8	.	.
NS(=O)(=O)c1ccc(CNC(=S)NC2CCCCC2)cc1	39.6*	-5.1	-3.3	-5.3	16.3	-20.5	-5.0	-4.7
CN(C)c1ccc(N=Nc2nccs2)cc1	2.0	.	.	.	36.9	.	.	.
O=C1CCC[C@@H]2C[C@@]3(C[C@@H]4CCN1[C@H]24)Nc1cc([N+](=O)[O-])ccc1NC3=NC1CCCCC1	69.6*	.	.	.	34.2	.	31.7	23.3
Cc1onc(-c2ccccc2Cl)c1C(=O)Nc1nc2ccc(S(C)(=O)=O)cc2s1	-4.3	5.6	-0.8	-12.1	-338.6	-8.1	.	.
CC1(C(=O)NCc2ccccc2)CCC(=O)N1C1CC1 (stereo not given)	2.5	.	.	.	11.4	.	.	.
COc1ccc(-c2nsc3c(SCc4ccccc4)ncnc23)cc1	-3.5	-17.9	-8.0	4.2	-398.1	20.6	.	.
CCOC(=O)c1sc2cc([N+](=O)[O-])cc(SCCO)c2c1N	50.1*	-7.2	-4.6	0.8	20.3	-1.3	20.3	12.2
Cc1cccc(CN2CCN(Cc3ccc4nonc4c3)CC2CCO)n1 (stereo not given)	1.1	1.0	-6.5	-5.7	1.4	11.8	.	.
CC(=O)c1ccc(NC(=O)/C(=C\c2ccccc2)NC(=O)/C=C/c2ccccc2)cc1	1.8	0.0	6.4	1.7	16.5	-3.9	.	.
N#CCSc1ccccc1NC(=O)COC(=O)Cc1c[nH]c2ccccc12	42.6*	.	-5.1	1.8	-15.9	-3.2	3.2	5.8
CCN(CC)CCNc1cccc2sc3ccccc3c(=O)c12	32.5*	.	.	.	44.5*	.	38.5*	25.9
CCOC(=O)/C=C/c1cc(F)ccc1O	66.2*	.	.	.	-407.6	.	39.8*	38.2*
Oc1nc(Nc2ccc(F)cc2)sc1/C=C1\C=Nc2ccccc21	-134.6	6.1	-9.5	2.1	-14.8	7.2	.	.
Cc1cc(N(C)C)ccc1N=Nc1ccc(N)cc1	22.4	4.1	33.7	26.5	35.0	45.9	.	.
O=C1C2=C(SCCS2)C(=O)N1c1ccccc1	35.9*	10.2	-2.2	-2.2	22.2	-8.9	21.4	28.6
N#CCSc1ccccc1NC(=O)COc1ccc(-c2nnco2)cc1	34.3*	.	-4.1	7.9	-14.9	-1.1	2.9	9.6
COc1ccc(CCCNC(=O)C2(C)Cc3c(-c4ccc(NC(C)=O)cc4)ccnc3O2)cc1 (stereo not given)	3.7	.	.	.	-7.0	.	.	.
O=C(COC(=O)CN1C(=O)c2ccccc2C1=O)Nc1ccc(S(=O)(=O)N2CCCC2)cc1	4.0	7.1	5.2	0.5	20.0	5.6	.	.
Cc1ccc(CNC(=O)CC(C)S(=O)(=O)c2ccc3c(c2)NC(=O)CS3)o1 (stereo not given)	36.4*	-3.6	-8.7	-7.9	13.1	-4.4	17.8	23.7*
CC(=O)Oc1ccc(Cl)cc1/C=C/c1ccc2ccccc2n1	33.8*	2.1	18.0	43.1	-222.8	26.1	37.9*	15.9
N#C/C(=C\c1ccccc1)C(=O)Nc1ccccn1	-40.5	7.9	1.7	7.6	-51.3	-17.0	.	.
N#Cc1ccc(CN2CCN(C(=O)CNS(=O)(=O)c3ccc4c(c3)OCCCO4)CC2)cc1	-0.2	.	-13.6	-10.1	12.6	-5.4	.	.
SMILES	SENP1 inh	Platelet DG rel	SENP8 block-1	SENP7 inh	SENP8 block-2	SENP6 block	SENP1 conf	SENP1 kinetic
COc1cccc(-c2nc3nc(C)cc(C)n3c2Nc2c(C)cccc2C)c1	64.3*	.	.	.	-100.4	.	36.5*	19.7
CCOc1cc(-c2c(C#N)c(N)nc3c2CCc2ccccc2-3)ccc1O	-18.6	-3.7	6.1	1.1	-404.7	9.2	.	.
Cc1nn(C2CCS(=O)(=O)C2)c(Cl)c1/C=C/C(=O)OCC(=O)Nc1ccc2c(c1)OCO2 (stereo not given)	0.6	-0.6	5.9	2.6	12.5	-20.2	.	.
Cc1cc(Cl)ccc1OCC(=O)OCC(=O)Nc1ccc(Cl)cn1	3.1	.	.	.	15.9	.	.	.
Cc1cc(C)n2c(Nc3c(C)cccc3C)c(-c3ccccn3)nc2n1	62.9*	.	.	.	-6.8	.	28.8	16.1
CN(C)CCNc1cccc2sc3ccc(O)cc3c(=O)c12	48.6*	.	.	.	36.2	.	57.3*	26.3
C=CCNc1nc2ccccc2c(=O)[nH]1	0.5	8.5	-1.2	-4.0	-323.9	9.7	.	.
Cc1occc1C(=O)N/N=C/C=C/c1ccc(N(C)C)cc1	-28.6	-2.0	38.9	46.0	-386.2	49.7	.	.
O=C(OCC(=O)N1CCOCC1)C(c1ccccc1)c1ccccc1	-2.2	-0.3	.	.	13.0	.	.	.
CCOc1ccc(-c2csc(NC(=O)c3ccco3)n2)cc1	-4.6	3.6	20.0	32.5	-34.5	45.5	.	.
Nc1cc2cccnc2cc1Cl	42.1*	.	.	.	-374.1	.	19.2	4.2
Cn1c(=O)c2c(nc(CN3CCN(CCO)CC3)n2Cc2cccc3ccccc23)n(C)c1=O	1.2	4.0	5.2	-4.1	15.9	2.6	.	.
COc1cccc(C#Cc2c(CO)[nH]c3ccccc23)c1	-22.0	.	-2.4	6.0	-216.0	4.0	.	.
CCCCNC(=S)N/N=C/c1sccc1C	-1.1	-1.8	-1.0	7.5	-1.3	1.3	.	.
Cc1[nH]c(=S)c(C#N)c(-c2ccccc2)c1C(=O)Nc1ccccc1	55.1*	9.6	-7.4	-2.2	-3.6	-18.2	-1.9	-9.1
CCOC(=O)c1sc2nc(C)cc(C)c2c1N	-27.2	2.5	-4.1	-1.0	-288.6	-8.9	.	.
COc1ccc2c(c1)c1nc3ccccc3nc1n2Cc1ccc(OC(C)C)c(OC)c1	34.8*	2.2	-8.5	-2.7	23.1	-8.1	46.7*	34.3*
O=S(=O)(CC12C3C4C5C1C2C(Br)(C43)C51OCCO1)c1ccccc1 (stereo not given)	1.7	0.9	1.2	-2.1	8.7	1.0	.	.
O=C1c2cc(Cl)ccc2-c2c(O)cc(Cl)cc21	48.9*	.	.	.	27.1	.	18.7	15.2
